# Bioassay records deposited in PubChem BioAssay by several laboratories.
# A selection: hits, their analogues and other compounds. The true share with any hit is near 1.6%.
# PKA-R2B activ = activates the human PKA-R2B holoenzyme complex | PKA-R2B holoenzyme dissociation, Cy5-IP20 fluorescence polarization; R2B truncated from residue 108, S112A mutant; 0% DMSO only, 100% 113 µM cGMP | activation, % at 11.4 µM | hit rate 0.079% among 340,000;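 active = activation above a cutoff set at the mean over all compounds plus 3 SD, cut at about 18% in these data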;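 note: higher means more holoenzyme dissociation and a rise in polarization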
# Target sequence (P31323 whole entry, looked up, other chains not shown, the tested form may be a part): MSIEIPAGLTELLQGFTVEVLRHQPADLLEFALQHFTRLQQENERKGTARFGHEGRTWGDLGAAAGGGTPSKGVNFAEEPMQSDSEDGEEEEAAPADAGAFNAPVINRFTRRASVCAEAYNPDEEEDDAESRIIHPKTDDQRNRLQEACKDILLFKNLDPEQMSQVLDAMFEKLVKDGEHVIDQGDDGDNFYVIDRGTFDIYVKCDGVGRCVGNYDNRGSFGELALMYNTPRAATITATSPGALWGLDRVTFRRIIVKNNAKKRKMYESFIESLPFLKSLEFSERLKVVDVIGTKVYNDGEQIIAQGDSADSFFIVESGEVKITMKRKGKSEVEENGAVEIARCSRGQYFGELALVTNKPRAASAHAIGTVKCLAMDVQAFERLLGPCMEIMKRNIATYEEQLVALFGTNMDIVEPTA
# NR2E3 ag-1 = NR2E3 (human) agonism | Q9Y5X4 | GST-NR2E3/biotin-RetCOR TR-FRET, 1536-well | inhibition of corepressor binding, % at 4.78 µM | hit rate 0.12% among 320,000 | AID 2300;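 active = percent inhibition above the cutoff of mean plus 3 SD of all tested compounds, set per screening campaign, cut at about 20% in these data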;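 note: 0% = DMSO wells and 100% = biotin wells as full block of FRET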
#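 Material: NR2E3–RetCOR corepressor complex / Incubation: Compound–protein incubation for 5 h at 4 °C / Dosing: compound at 4.8 µM, single dose / Detection: time-resolved FRET / Benchmarks: high control biotin, low control 0.6% DMSO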
# NR1D1 modulator = Rev-erb alpha (human) modulation | activity, % at 10 µM | AID 1259318 | hit rate 0.79% among 370,000 | Rev-erbα–FITC-DNA binding, fluorescence polarization, 90 min | P20393;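 active = activity above about 14%, limit read from the data; passing the limit was not always enough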;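 note: 0% = DMSO wells with 35 nM protein and 100% = DMSO wells with 750 nM protein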
# PKA-R1A activ = PKA-R1A complex activation | P00514+P68181 | PKA-R1A dissociation, Cy5-IP20 fluorescence polarization; scaled: DMSO 0%, 113 µM cGMP 100% | activation, % at 11.4 µM | hit rate 0.083% among 340,000 | AID 504707;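 active = percent activation above the mean of all tested compounds plus 3 SD, cut at about 19% in these data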;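 note: higher means more PKAc released from R1A so a rise in polarization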
# NR2E3 ag-2 = activates human NR2E3 receptor | CHO-S Gal4-NCOR/VP16-NR2E3 two-hybrid, luciferase | hit rate 0.35% among 360,000 | inhibition of corepressor binding, % at 3.98 µM;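 active = inhibition above the mean of all tested compounds plus 3 SD, cut at about 70% in these data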;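 note: 0% = DMSO with NR2E3 transfected cells and 100% = cells lacking NR2E3 construct; higher means lower luciferase signal from less NR2E3 corepressor binding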
# PG9 Ab binder = small molecules binding HIV-1 gp120 antibody PG9 | TR-FRET gp120-PG9 antibody binding | inhibition, % at 6.7 µM | hit rate 0.43% among 360,000 | AID 624416; in the data active = inhibition above about 8.5%
# R2B FP artifact = FP assay interference, PKA-R2B counter-screen | shares compounds with PKA-R2B activ | FP artifact counterscreen, fluorescence polarization | activation, % at 11.4 µM | hit rate 6% among 270 | AID 504796; in the data active = activation above about 20%;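 note: Cy5 labelled IP20 peptide probe with compound but no PKA protein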
# PKA-R2B confirm = confirmation of human PKA-R2B complex activators; shares compounds with PKA-R2B activ; fluorescence polarization, activation; activation, % at 11.4 µM; hit rate 9% among 270; AID 504797; in the data active = activation above about 19%
# Target sequence (P31323 whole entry, looked up): as the sequence (P31323 whole entry, looked up, other chains not shown, the tested form may be a part) above
# R1A FP artifact = FP assay interference, PKA-R1A counter-screen; shares compounds with PKA-R1A activ; Cy5-IP20 peptide alone, fluorescence polarization artifact counterscreen; activation, % at 11.4 µM; hit rate 7% among 280; AID 504799;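 active = mean activation over triplicate runs exceeds the adjusted cutoff derived for the parent primary screen, cut at about 19% in these data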;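 note: no PKA protein present so any polarization rise reflects compound interference; 0% = tracer peptide mix alone and 100% = mix with added PKA catalytic subunit; higher means stronger polarization artifact and likely false positive in parent screen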
# PKA-R1A act conf = confirmation of PKA-R1A complex activators. shares compounds with PKA-R1A activ. Cy5-IP20 fluorescence polarization, PKA-R1A holoenzyme dissociation. hit rate 9% among 280. activation, % at 11.4 µM;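 active = mean activation over replicate wells exceeds the adjusted hit threshold taken from the earlier primary screen, cut at about 20% in these data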;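 note: 0% = holoenzyme mix with DMSO only and 100% = cGMP-activated control wells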
# * hit, by the source's call; · = not tested or not shown.
SMILES,PKA-R2B activ,NR2E3 ag-1,NR1D1 modulator,PKA-R1A activ,NR2E3 ag-2,PG9 Ab binder,R2B FP artifact,PKA-R2B confirm,others
CCCn1c(SCC(=O)N2CCCC2)nc2c1c(=O)n(C)c(=O)n2C,-4,3,1,21*,0,-1,·,·,R1A FP artifact=-2;PKA-R1A act conf=-2
Cc1c(-c2ccccc2)[n+](=O)c(-c2ccc(Cl)cc2)c(C)n1[O-],-3,0,-4,19*,3,-3,·,·,R1A FP artifact=5;PKA-R1A act conf=3
O=C(NC1CCCCC1)c1ccc(Br)o1,18*,2,0,-9,-10,-1,-3,2,
CCOP1(=O)OCC2OC(n3cnc4c(N)ncnc43)C(O)C2O1 (configuration not stated),91*,1,6,102*,-1,-1,3,65*,R1A FP artifact=3;PKA-R1A act conf=76*
COc1ccccc1/C=N/NC(=Nc1ccc(C)cc1)c1nc2ccccc2s1,·,1,·,·,·,·,·,·,
Cc1c(C(=O)NC2CCCc3ccccc32)cccc1[N+](=O)[O-] (configuration not stated),8,0,0,23*,13,-1,·,·,R1A FP artifact=2;PKA-R1A act conf=0
CC(=O)NCC(=O)OC(C)C(=O)Nc1ccc(C(C)=O)cc1 (configuration not stated),19*,1,0,0,18,0,-3,2,
CCOc1ccc(CC2NCCc3cc(OCC)c(OCC)cc32)cc1OCC (configuration not stated),20*,-1,0,8,-30,-1,2,5,
COc1ccc(NC(=O)c2cc3c([nH]c4ccccc43)c(C)n2)cc1,-7,1,2,-10,-11,-1,·,·,
CCOC(=O)c1sc(NC(=O)c2ccccc2)cc1C,-10,3,2,-15,-142,-2,·,·,
COc1ccc(NC(=O)CCNC(=O)Cn2cnc3ccccc3c2=O)cc1OC,21*,-1,-4,-2,-15,-4,2,-3,
COCCN(C(=O)COC(=O)/C=C/c1cccs1)c1c(N)n(Cc2ccccc2)c(=O)[nH]c1=O,23*,5,4,6,18,0,2,2,
O=C(CSc1nnc(-c2n[nH]c3ccccc23)n1-c1ccccc1)Nc1cccc(Cl)c1,-2,1,7,-7,-13,2,·,·,
CC(=O)Nc1c2c3c(cccc3n(C)c1=O)C(=O)c1ccccc1-2,14,-2,-3,3,-19,-3,·,·,
COc1ccc(N2CCN(C(=O)CSc3nnc4n3C(C)(C)Cc3ccccc3-4)CC2)cc1,1,0,-7,-10,4,2,·,·,
CC1=C/C(=C(/c2cc(C)c(O)c(Br)c2)c2ccccc2S(=O)(=O)O)C=C(Br)C1=O,28*,-70,-26,35*,-5,-94,51*,46*,R1A FP artifact=51*;PKA-R1A act conf=49*
CC(=O)Nc1ccc(-c2cc(-c3ccccc3)nc(-c3ccccc3)n2)cc1,0,-1,13,7,4,0,·,·,
O=C(Nc1ccc([N+](=O)[O-])cc1Cl)c1cc(Cl)ccc1O,5,2,-2,1,-110,0,·,·,
S=c1[nH]nc(-c2n[nH]c3c2CCC3)n1N=Cc1c[nH]c2ccccc12,·,·,-1,·,·,·,·,·,
Cn1cccc1Cc1nnc(SCC(=O)Nc2nc3ccccc3s2)n1CCc1ccccc1,-6,-2,7,-7,-29,·,·,·,
O=C(O)CC(Cc1ccc(Cl)cc1)C(=O)Nc1ccc([N+](=O)[O-])cc1 (configuration not stated),19*,-2,-3,3,-34,-1,-4,-1,
CC(C)CN1C(=O)C[C@@]2(C(=O)N(C)c3ccc(NS(=O)(=O)C4CCCCC4)cc32)C1c1ccccc1 (some centres not stated),·,·,7,·,·,·,·,·,
CCN(C[C@H]1[C@@H](c2ccc(C3=CCCC3)cc2)[C@H](CO)N1Cc1ccccn1)S(=O)(=O)c1ccccc1[N+](=O)[O-],·,·,4,·,·,·,·,·,
Cc1cc2ccccn2c1C(=O)c1ccc(Cl)c([N+](=O)[O-])c1,1,3,-2,20*,8,0,·,·,R1A FP artifact=-2;PKA-R1A act conf=-2
C[C@@H]1ON(C)[C@H]2C[C@H]3c4cc(-c5ccc(F)cc5)ccc4CCN3C[C@@H]12,·,·,3,·,·,-2,·,·,
SMILES,PKA-R2B activ,NR2E3 ag-1,NR1D1 modulator,PKA-R1A activ,NR2E3 ag-2,PG9 Ab binder,R2B FP artifact,PKA-R2B confirm,others
CCN(CC)c1ccc(C(=C2C=CC(=[N+](CC)CC)C=C2)c2ccc(S(=O)(=O)O)cc2S(=O)(=O)[O-])cc1,39*,·,-12,34*,8,-75,49*,48*,R1A FP artifact=49*;PKA-R1A act conf=52*
Cc1cc2c(s1)c1cnn(Cc3cc(F)ccc3F)c(=O)c1n2C,·,·,15,·,·,·,·,·,
C[C@@H]1CC2C3CCC4=CC(=O)C=C[C@]4(C)[C@@]3(F)[C@@H](O)C[C@]2(C)[C@@]1(O)C(=O)COP(=O)(O)O (some centres not stated),·,·,-7,·,·,·,·,·,
CN(C)c1nc(-c2ccccn2)nnc1-c1ccccc1,-10,2,-6,9,10,5,·,·,
O=C(CNc1ccccc1)N/N=C/c1ccc([N+](=O)[O-])cc1,-11,0,-4,22*,-21,2,·,·,R1A FP artifact=-2;PKA-R1A act conf=3
CN(CCOC(=O)c1cc2ccccc2o1)C1CN(Cc2cn(Cc3ccccc3C(F)(F)F)nn2)S(=O)(=O)C1 (configuration not stated),·,·,7,·,·,·,·,·,
Cc1cc(C=O)c(C)n1-c1cccc(C(=O)O)c1,-1,4,-4,0,6,1,·,·,
CCOC(=O)c1c(C)nc2c3ccccc3ccn12,-11,-5,0,2,-134,3,·,·,
Cc1ccc(C(=O)c2ccccc2C(=O)OCC(=O)N2CCCC2)cc1,3,·,-1,20*,-28,-2,·,·,R1A FP artifact=2;PKA-R1A act conf=8
COc1ccc(N2CCN(C(=O)c3ccc(OCc4c(C)noc4C)c(OC)c3)CC2)cc1,20*,0,4,1,-14,2,3,2,
Cc1ccc(Cn2c(CN3CC(C)OC(C)C3)nc3c2c(=O)n(C)c(=O)n3C)cc1 (configuration not stated),19*,4,1,-6,11,-1,3,1,
CCOC(=O)N1CCC(Nc2c(NCCCN(C)Cc3ccccc3)c(=O)c2=O)CC1,20*,4,-6,10,5,1,0,2,
CCOC(=O)c1nn(-c2ccc(C)cc2)c(=O)cc1OCC(=O)N1CCN(c2ccccc2)CC1,2,1,2,1,-25,0,·,·,
COC(=O)[C@]12C[C@H](CC(=O)N3CCOCC3)C(=O)N(CCc3ccc(OC)c(OC)c3)C1=C[C@H](C1CCCC1)O[C@@H]2C,·,·,6,·,·,·,·,·,
